Laboratory results: ChEMBL document CHEMBL1138142, “Novel endoperoxides: synthesis and activity against Candida species” (Bioorg Med Chem Lett, 2006)

How the values were obtained:
Format in all cases: functional, organism-based
Pichia kudriavzevii = assay: Inhibitory activity against Candida krusei
How it was run: (§1)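 Microbroth dilution in YEPD (1% yeast extract, 2% peptone, 2% glucose, […]), starting inoculum A595 0.2–0.3; compounds as twofold serial dilutions down from 1 mM, growth control on same plate. Shaken at 35 °C; A595 read at addition and 2 h later. Triplicates averaged, IC50 (50% growth inhibition) calculated. Strains: C. albicans JRW #5, C. krusei WM 03,204 (clinical isolates), C. tropicalis ATCC 750.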

Candida tropicalis = assay: Inhibitory activity against Candida tropicalis; how it was run: as §1
Candida albicans = assay: Inhibitory activity against Candida albicans; how it was run: as §1

| Compound | IC50 (Pichia kudriavzevii; Pichia kudriavzevii) | IC50 (Candida tropicalis; Candida tropicalis) | IC50 (Candida albicans; Candida albicans) | IC50 (Pichia kudriavzevii) | IC50 (Candida tropicalis) | IC50 (Candida albicans) |
| --- | --- | --- | --- | --- | --- | --- |
| C1CCC([C@H]2OO[C@@H](C3CCCCC3)[C@H]3O[C@H]32)CC1 | 400 µM | 25 µM | 100 µM |  |  |  |
| C1=C[C@@H](C2CCCC2)OOC1 | > 1000 µM | 250 µM | 500 µM |  |  |  |
| C1CCC([C@H]2OO[C@@H](C3CCCC3)[C@@H]3O[C@@H]32)C1 | 63 µM | 125 µM | 125 µM |  |  |  |
| C1CCC([C@H]2OOC[C@@H]3O[C@@H]32)C1 | 500 µM | 250 µM | 500 µM |  |  |  |
| C1CCC([C@H]2OOC[C@@H]3O[C@@H]32)CC1 | 500 µM | 125 µM | 250 µM |  |  |  |
| O=C(C1CCCCC1)[C@H]1O[C@H]1[C@@H](O)C1CCCCC1 | 500 µM | 63 µM | 250 µM |  |  |  |
| C1=C[C@H](C2CCCC2)OO[C@@H]1C1CCCC1 | > 1000 µM | 125 µM | 250 µM |  |  |  |
| C1=C[C@@H](C2CCCCC2)OOC1 | 75 µM | 40 µM | 9.5 µM |  |  |  |
| C1=C[C@H](C2CCCCC2)OO[C@@H]1C1CCCCC1 | 400 µM | 200 µM | > 1000 µM |  |  |  |
| C1CCC([C@H]2OOC[C@H]3O[C@@H]23)C1 | 300 µM | 75 µM | 250 µM |  |  |  |
| C1CC([C@H]2OO[C@@H](C3CCC3)[C@@H]3O[C@@H]32)C1 | 500 µM | 500 µM | 250 µM |  |  |  |
| C1=C[C@H](C2CCC2)OO[C@@H]1C1CCC1 | 250 µM | 125 µM | 125 µM |  |  |  |
| C1CC([C@H]2OO[C@@H](C3CCC3)[C@H]3O[C@H]32)C1 | 500 µM | 250 µM | 250 µM |  |  |  |
| C1CCC([C@H]2OO[C@@H](C3CCCCC3)[C@@H]3O[C@@H]32)CC1 | > 1000 µM | 200 µM | 100 µM |  |  |  |
| C1CCC([C@H]2OO[C@@H](C3CCCC3)[C@H]3O[C@H]32)C1 | 125 µM | 125 µM | 250 µM |  |  |  |
| C[C@@H]1[C@H](O)[C@@H](C)/C=C/C=C/C=C/C=C/C=C/C=C/C=C/[C@H](O[C@@H]2O[C@H](C)[C@@H](O)[C@H](N)[C@@H]2O)C[C@@H]2O[C@](O)(C[C@@H](O)C[C@@H](O)[C@H](O)CC[C@@H](O)C[C@@H](O)CC(=O)O[C@H]1C)C[C@H](O)[C@H]2C(=O)O [AMPHOTERICIN B] | 0.2 µM | 0.1 µM | < 0.5 µM |  |  |  |
| CC(=O)N1CCN(c2ccc(OCC3COC(Cn4ccnc4)(c4ccc(Cl)cc4Cl)O3)cc2)CC1 (centres undefined) [KETOCONAZOLE] | 100 µM | 12 µM | 250 µM |  |  |  |
| NYSTATIN |  |  |  | 100 µM | 100 µM | 250 µM |
